Compound activity from PubChem BioAssay.
GASC-1 inh = blocks human GASC-1 demethylase activity; AID 2099; Q9H3R0; GST-JMJD2C(1-420) H3K9me3 demethylation, DELFIA europium; inhibition, % at 2.35 µM; 330,000 compounds, 0.069% hits;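 active = more than half of a compound's replicate wells show inhibition beyond 50%, single wells judged on their own value; inconclusive = some, but no more than half, of replicates pass 50% inhibition; inactive = no replicate passes 50% inhibition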;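 note: signal counts dimethyl H3K9 product captured on neutravidin plate; 0% = median of DMSO wells and 100% = 0.3 times that DMSO median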
SR-BI HDL uptake = mouse SR-BI HDL lipid transfer inhibition. AID 488896. inhibition, % at 12.5 µM. 320,000 compounds, 0.96% hits. ldlA[mSR-BI] CHO cells, DiI-HDL uptake fluorescence, 3 h;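 active = mean replicate inhibition of at least 70% and a set share of replicates each scoring 70 or more; inconclusive = meets just one of the two criteria; inactive = fails both criteria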;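 note: 0% = median of neutral control wells and 100% = median of positive control wells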
Target sequence (Q61009 whole entry, looked up): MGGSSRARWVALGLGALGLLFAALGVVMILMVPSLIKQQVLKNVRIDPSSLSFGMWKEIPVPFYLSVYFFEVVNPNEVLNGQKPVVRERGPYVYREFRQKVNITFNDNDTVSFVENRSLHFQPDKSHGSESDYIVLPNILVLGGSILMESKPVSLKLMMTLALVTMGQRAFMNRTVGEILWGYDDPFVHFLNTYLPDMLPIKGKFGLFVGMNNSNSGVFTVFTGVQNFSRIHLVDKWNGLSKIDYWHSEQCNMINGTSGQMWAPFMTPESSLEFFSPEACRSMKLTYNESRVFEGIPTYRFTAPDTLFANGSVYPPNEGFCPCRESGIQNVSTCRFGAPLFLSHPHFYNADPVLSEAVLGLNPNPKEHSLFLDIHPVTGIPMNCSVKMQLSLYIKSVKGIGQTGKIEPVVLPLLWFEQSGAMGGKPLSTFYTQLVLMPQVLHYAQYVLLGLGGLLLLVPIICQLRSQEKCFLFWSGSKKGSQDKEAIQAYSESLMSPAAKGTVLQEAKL
SR-BI uptake up = SR-BI HDL lipid transfer activation; CHO ldlA[mSR-BI] cells, DiI-HDL uptake fluorescence, 3 h; 100 = double the neutral-control signal; activation, % at 12.5 µM; 320,000 compounds, 0.096% hits;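 active = mean replicate activation of at least 60% and every replicate at or above 60%; inconclusive = mean or all-replicate condition met, but not both; inactive = mean below 60% and not all replicates reaching 60%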;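 note: 0% = median plate neutral-control signal and 100% = twice that signal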
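Material: SR-BI-overexpressing, LDLR-lacking CHO cells | Dosing: Single compound concentration, delivered by pin transfer | Probe or stimulus: Labelled HDL, 10 µg/mL | Signal: Bottom-read cell fluorescence after medium removal, ex 550/em 595 nm | Schedule: 3 h, 37 °C | Evaluation: HDL uptake via cellular fluorescence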
GAA850 FXN act = increases GAA850 frataxin promoter reporter activity; AID 540364; 360,000 compounds, 0.56% hits; HEK293 lucGAA850 FXN promoter luciferase reporter, 24 h; percent of 10 µM SAHA response; activation, % at 6 µM;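 active = activation above the average of all compounds screened plus 3 SD, cutoff fixed separately per campaign, cut at about 7.5% in these data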;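 note: 0% = DMSO wells and 100% = 10 µM SAHA wells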
AHR activator = activates the human aryl hydrocarbon receptor; activation, % at 5 µM; 320,000 compounds, 2.5% hits; AID 2796; AHR-responsive luciferase reporter cells, luminescence; P35869; in the data active = activation above about 47%;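 note: 0% = vehicle wells and 100% = reference agonist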
GAA30 counter = GAA30 FXN promoter activation counter-screen | shares compounds with GAA850 FXN act | HEK293 lucGAA30 FXN promoter luciferase, 24 h; DMSO = 0%, 5 µM ipriflavone = 100% | activation, % at 6 µM | 1,900 compounds, 66% hits | AID 588350;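 active = mean activation above the mean of solvent-only control wells plus 3 SD, cut at about 22% in these data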;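 note: counterscreen of GAA850 promoter hits where activity marks nonselective or luminescence artifacts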
GAA850 confirm = GAA850 FXN promoter activation confirmation; shares compounds with GAA850 FXN act; HEK293 lucGAA850 FXN promoter luciferase reporter, 24 h; 100% = activation by SAHA; activation, % at 6 µM; 1,900 compounds, 86% hits; AID 588351;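 active = mean activation above a set limit taken from the primary screen, cut at about 8% in these data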;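 note: 0% = DMSO wells and 100% = 10 µM SAHA wells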
* hit, by the source's call; ? = inconclusive; . = not tested or not shown. Sampled rows, rich in hits. Any-hit rate of the full collection: about 3.7%.

SMILES | GASC-1 inh | SR-BI HDL uptake | SR-BI uptake up | GAA850 FXN act | AHR activator | GAA30 counter | GAA850 confirm
Cc1ccc(/C(C#N)=C\c2ccc(N3CCOCC3)o2)cc1 | 0 | 45 | -45 | 22* | -1 | 120* | 53*
Cc1cc(-c2cc(C(=O)NCc3ccccc3)on2)nc(S(C)(=O)=O)n1 | 8 | -12 | 12 | 9.7* | 0 | 50* | 26*
CCC(C)[C@H](NC(=O)OC(C)(C)C)C(=O)N/N=C/c1cccc2nccnc12 (stereo not given in full) | -2 | 39 | -39 | 1 | 1 | . | .
Cc1cccc(Nc2nc(C)cc(C)c2C#N)c1 | -7 | 13 | -13 | 1 | 32 | . | .
CCOC(=O)c1cnc(Nc2nc3ccccc3o2)nc1CSC(=S)N(CC)CC | -7 | 32 | -32 | 11* | -2 | 41* | 25*
COc1ccc(C(=O)Nc2ccc(O)c3ccccc23)cc1 | 11 | 2 | -2 | -3 | 39 | . | .
COc1ccccc1Nc1ncnc2ccc(C)cc12 | -2 | 5 | -5 | -1 | 35 | . | .
O=C(CSC(=S)N1CCSCC1)c1ccc(Cl)cc1 | 12 | 23 | -23 | 9.8* | -3 | 114* | 42*
Fc1ccccc1NC(=S)N(CCCN1CCOCC1)Cc1cccnc1 | 125 | -5 | 5 | -1 | 4 | . | .
C=CCn1c(-c2csc(-c3ccc(OC)c(OC)c3)n2)n[nH]c1=S | -16 | 5 | -5 | 7.6* | 21 | 6 | 11*
Oc1ccc(-c2csc(-c3c[nH]c4ccccc34)n2)c(O)c1 | -4 | ? | -71 | 8.1* | 61* | 88* | 41*
COc1ccc(S(=O)(=O)N2CCCN(S(=O)(=O)c3ccc(OC)c(C)c3)CC2)cc1C | 5 | 50 | -50 | 8.3* | 0 | 30* | 17*
O=C(O)c1ccc(N=Nc2c(O)ccc3ncccc23)cc1 | 10 | -8 | 8 | 8.5* | 2 | 108* | 39*
COc1ccc(C(=O)c2sc(NC(C)C)nc2N)cc1OC | 2 | 3 | -3 | 5 | 43 | . | .
Cc1ccccc1OCC(=O)Nc1ccccc1-c1ccccc1NC(=O)COc1ccccc1C | -10 | 29 | -29 | 15* | 9 | 15 | 11*
NNC(=O)c1ccc(COc2ccc([N+](=O)[O-])cc2)o1 | 7 | . | . | 1 | 12 | . | .
O=C(NCCOC(=O)c1ccc(S(=O)(=O)N2CCOCC2)cc1)c1cccnc1 | -14 | 31 | -31 | -3 | 14 | . | .
Cc1ccc(N2C(=O)CN(Cc3ccccc3)C2=S)cc1C | 0 | . | . | 0 | 2 | . | .
CCN(C[C@H]1N[C@@](C)(C(=O)OC)[C@H]2C(=O)N(C)C(=O)[C@@H]12)C(=O)Nc1ccc(F)cc1 | 9 | -17 | 17 | 2 | -1 | . | .
CCc1ccc(OCc2ccc(C(=O)OC)o2)cc1 | -11 | -6 | 6 | 7.6* | 4 | 78* | 28*
CC(C(=O)Nc1ccc(N(C)C)cc1)N1C(=O)c2ccccc2S1(=O)=O (stereo not given) | -49 | -14 | 14 | 2 | 0 | . | .
C/C(=N\NC(=O)c1ccc(O)cc1)c1cccc(NC(=O)c2ccccc2C)c1 | 23 | 21 | -21 | 3 | 16 | . | .
CN1C(C(=O)NCc2ccccc2)CC2Cn3c(nc4cc5ccccc5cc43)C21 (stereo not given) | 1 | -7 | 7 | 0 | 6 | . | .
Cc1ccc(CS(=O)(=O)c2ncn[nH]2)cc1 | 3 | -2 | 2 | 2 | 2 | . | .
O=C(NN1CCOCC1)c1cccc(COc2cccc(Br)c2)c1 | -4 | 50 | -50 | 8.0* | 5 | 90* | 37*
CCN(C[C@H]1N[C@@](C)(C(=O)OC)[C@H]2C(=O)N(Cc3ccccc3)C(=O)[C@@H]12)C(=O)c1ccccc1 | . | -15 | 15 | 1 | 0 | . | .
Cc1ccc(/C=N/NC(=O)C(C)Oc2ccccc2[N+](=O)[O-])s1 (stereo not given) | 0 | 29 | -29 | 11* | 8 | 26* | 5
Cc1ccc(NC(=O)c2cccs2)cc1NC(=O)c1ccc(F)cc1 | -5 | 50 | -50 | 2 | 39 | . | .
Cc1ccc(C(=O)NNC(=S)NC(=O)c2ccccc2)cc1 | 14 | 4 | -4 | 1 | 1 | . | .
